Calls of active or inactive are those of the source. The rule behind the calls is not given here.
Key:
Oocyte [1] = experiment: Allosteric modulation of gamma-aminobutyric acid receptor A alpha1beta2gamma2S expressed in Xenopus oocytes assessed as potentiation of GABA-mediated chloride current at 0.1 to 500 uM by voltage clamp analysis relative to control; format: cell-based
Method in brief: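 Two-electrode voltage clamp on Xenopus oocytes injected with α1, β2, γ2S cRNA at a 1:1:10 ratio, recorded on days 1–5 at a holding potential of […]. Bath: 90 mM NaCl, 1 mM KCl, 1 mM MgCl2, 1 mM CaCl2, 5 mM HEPES pH 7.4. Compound was co-applied by fast perfusion with GABA EC5-10 (typically 3–10 μM). Potentiation was calculated as I(GABA+Comp)/IGABA − 1, and concentration-response curves were fitted by nonlinear regression.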

[2] = (§1) Allosteric modulation of gamma-aminobutyric acid receptor A alpha1beta2gamma2S expressed in Xenopus oocytes assessed as potentiation of GABA-mediated chloride current by voltage clamp analysis; format: cell-based; conditions: Oocyte
Method in brief: (§2)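 Oocytes were injected with α1β2γ2S, α1β3γ2S, α2β2γ2S, α3β2γ2S or α5β2γ2S cRNAs at a 1:1:10 ratio. Two-electrode voltage clamp was run 1–5 days post-injection in HEPES-buffered saline at pH 7.4. Compounds in GABA EC5–10 (3–10 μM) were given by automated fast perfusion: screening at 10 and 100 μM (n = 2), otherwise concentration series. Potentiation = I(GABA+Comp)/IGABA − 1, with nonlinear regression fits.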

Oocyte [3] = experiment: Allosteric modulation of gamma-aminobutyric acid receptor A alpha1beta2gamma2S expressed in Xenopus oocytes assessed as potentiation of GABA-mediated chloride current at 10 uM by voltage clamp analysis relative to control; format: cell-based; method in brief: as §2
Oocyte [4] = experiment: Allosteric modulation of gamma-aminobutyric acid receptor A alpha1beta2gamma2S expressed in Xenopus oocytes assessed as potentiation of GABA-mediated chloride current at 100 uM by voltage clamp analysis relative to control; format: cell-based; method in brief: as §2
Oocyte [5] = experiment: Allosteric modulation of gamma-aminobutyric acid receptor A alpha1beta2gamma2S expressed in Xenopus oocytes assessed as potentiation of GABA-mediated chloride current at 30 uM by voltage clamp analysis; format: cell-based; method in brief: as §2
Oocyte [6] = experiment: Allosteric modulation of gamma-aminobutyric acid receptor A alpha1beta2gamma2S expressed in Xenopus oocytes assessed as potentiation of GABA-mediated chloride current at 100 uM by voltage clamp analysis; format: cell-based; method in brief: as §2
[7] = target: T1, GABA-A receptor; GABA-A site (alpha1/beta2 interface) (Homo sapiens) (UniProt P14867+P47870); experiment: Allosteric modulation of gamma-aminobutyric acid receptor A alpha1beta2 expressed in Xenopus oocytes assessed as potentiation of GABA-mediated chloride current at 30 uM by voltage clamp analysis; format: cell-based; conditions: Oocyte
[8] = target: T1, GABA-A receptor; GABA-A site (alpha1/beta2 interface) (Homo sapiens); experiment: Allosteric modulation of gamma-aminobutyric acid receptor A alpha1beta2 expressed in Xenopus oocytes assessed as potentiation of GABA-mediated chloride current at 100 uM by voltage clamp analysis; format: cell-based; conditions: Oocyte
Oocyte [9] = experiment: Agonist activity at gamma-aminobutyric acid receptor A alpha1beta1gamma2S expressed in Xenopus oocytes assessed as potentiation of GABA-mediated chloride current at 300 uM by voltage clamp analysis; format: functional, cell-based
Method in brief: (§3)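 α1β1γ2S cRNAs (3:1:10) injected into Xenopus oocytes and recorded 1–5 days later by two-microelectrode voltage clamp. Bath was 90 mM NaCl, 1 mM KCl, 1 mM MgCl2, 1 mM CaCl2, 5 mM HEPES, pH 7.4. Compound was co-applied by fast perfusion with GABA at EC5–10 (3–10 μM). Enhancement = I(GABA+Comp)/IGABA − 1. Concentration-response curves fitted by nonlinear regression.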

Oocyte [10] = experiment: Agonist activity at gamma-aminobutyric acid receptor A alpha1beta2gamma2S expressed in Xenopus oocytes assessed as potentiation of GABA-mediated chloride current by voltage clamp analysis; format: functional, cell-based; method in brief: as §2
Oocyte [11] = experiment: Agonist activity at gamma-aminobutyric acid receptor A alpha1beta3gamma2S expressed in Xenopus oocytes assessed as potentiation of GABA-mediated chloride current by voltage clamp analysis; format: functional, cell-based; method in brief: as §2
Oocyte [12] = experiment: Agonist activity at gamma-aminobutyric acid receptor A alpha2beta2gamma2S expressed in Xenopus oocytes assessed as potentiation of GABA-mediated chloride current by voltage clamp analysis; format: functional, cell-based; method in brief: as §2
Oocyte [13] = experiment: Agonist activity at gamma-aminobutyric acid receptor A alpha3beta2gamma2S expressed in Xenopus oocytes assessed as potentiation of GABA-mediated chloride current by voltage clamp analysis; format: functional, cell-based; method in brief: as §2
Oocyte [14] = experiment: Agonist activity at gamma-aminobutyric acid receptor A alpha5beta2gamma2S expressed in Xenopus oocytes assessed as potentiation of GABA-mediated chloride current by voltage clamp analysis; format: functional, cell-based; method in brief: as §2
Mus musculus [15] = experiment: Anxiolytic activity in C57Bl/6N mouse assessed as ambulation distance at 3 mg/kg, ip measured after 30 mins by open field test ( Rvb = 31.8 +/- 1.7 m); format: functional; conditions: route intraperitoneal
Mus musculus [16] = experiment: Anxiolytic activity in C57Bl/6N mouse assessed as ambulation distance at 30 mg/kg, ip measured after 30 mins by open field test ( Rvb = 31.8 +/- 1.7 m); format: functional; conditions: route intraperitoneal
Oocyte [17] = experiment: Ratio of isopimaric acid EC50 to compound EC50 for gamma-aminobutyric acid receptor A alpha1beta1gamma2S expressed in Xenopus oocytes assessed as potentiation of GABA-mediated chloride current by voltage clamp analysis; format: cell-based
Oocyte [18] = experiment: Allosteric modulation of gamma-aminobutyric acid receptor A alpha5beta2gamma2S expressed in Xenopus oocytes assessed as potentiation of GABA-mediated chloride current at 0.1 to 500 uM by voltage clamp analysis relative to control; format: cell-based; method in brief: as §2
Oocyte [19] = experiment: Allosteric modulation of gamma-aminobutyric acid receptor A alpha3beta2gamma2S expressed in Xenopus oocytes assessed as potentiation of GABA-mediated chloride current at 0.1 to 500 uM by voltage clamp analysis relative to control; format: cell-based; method in brief: as §2
Oocyte [20] = experiment: Allosteric modulation of gamma-aminobutyric acid receptor A alpha2beta2gamma2S expressed in Xenopus oocytes assessed as potentiation of GABA-mediated chloride current at 0.1 to 500 uM by voltage clamp analysis relative to control; format: cell-based; method in brief: as §2
Oocyte [21] = experiment: Allosteric modulation of gamma-aminobutyric acid receptor A alpha1beta3gamma2S expressed in Xenopus oocytes assessed as potentiation of GABA-mediated chloride current at 0.1 to 500 uM by voltage clamp analysis relative to control; format: cell-based; method in brief: as §2
Oocyte [22] = experiment: Allosteric modulation of gamma-aminobutyric acid receptor A alpha1beta1gamma2S expressed in Xenopus oocytes assessed as potentiation of GABA-mediated chloride current at 0.1 to 500 uM by voltage clamp analysis relative to control; format: cell-based; method in brief: as §3
[23] = (§4) Allosteric modulation of gamma-aminobutyric acid receptor A alpha5beta2gamma2S expressed in Xenopus oocytes assessed as potentiation of GABA-mediated chloride current by voltage clamp analysis relative to control; format: cell-based; conditions: Oocyte; method in brief: as §2
Oocyte [24] = experiment: as §4; format: cell-based; method in brief: as §2
[25] = (§5) Allosteric modulation of gamma-aminobutyric acid receptor A alpha3beta2gamma2S expressed in Xenopus oocytes assessed as potentiation of GABA-mediated chloride current by voltage clamp analysis; format: cell-based; conditions: Oocyte; method in brief: as §2
Oocyte [26] = experiment: as §5; format: cell-based; method in brief: as §2
[27] = (§6) Allosteric modulation of gamma-aminobutyric acid receptor A alpha2beta2gamma2S expressed in Xenopus oocytes assessed as potentiation of GABA-mediated chloride current by voltage clamp analysis; format: cell-based; conditions: Oocyte; method in brief: as §2
Oocyte [28] = experiment: as §6; format: cell-based; method in brief: as §2
[29] = (§7) Allosteric modulation of gamma-aminobutyric acid receptor A alpha1beta3gamma2S expressed in Xenopus oocytes assessed as potentiation of GABA-mediated chloride current by voltage clamp analysis; format: cell-based; conditions: Oocyte; method in brief: as §2
Oocyte [30] = experiment: as §7; format: cell-based; method in brief: as §2
Oocyte [31] = experiment: as §1; format: cell-based; method in brief: as §2
[32] = (§8) Allosteric modulation of gamma-aminobutyric acid receptor A alpha1beta1gamma2S expressed in Xenopus oocytes assessed as potentiation of GABA-mediated chloride current by voltage clamp analysis; format: cell-based; conditions: Oocyte; method in brief: as §3
Oocyte [33] = experiment: as §8; format: cell-based; method in brief: as §3
Oocyte [34] = experiment: Ratio of isopimaric acid EC50 to compound EC50 for gamma-aminobutyric acid receptor A alpha1beta2gamma2S expressed in Xenopus oocytes assessed as potentiation of GABA-mediated chloride current by voltage clamp analysis; format: cell-based
Oocyte [35] = experiment: Ratio of isopimaric acid EC50 to compound EC50 for gamma-aminobutyric acid receptor A alpha1beta3gamma2S expressed in Xenopus oocytes assessed as potentiation of GABA-mediated chloride current by voltage clamp analysis; format: cell-based
Oocyte [36] = experiment: Ratio of isopimaric acid EC50 to compound EC50 for gamma-aminobutyric acid receptor A alpha2beta2gamma2S expressed in Xenopus oocytes assessed as potentiation of GABA-mediated chloride current by voltage clamp analysis; format: cell-based
Oocyte [37] = experiment: Ratio of isopimaric acid EC50 to compound EC50 for gamma-aminobutyric acid receptor A alpha3beta2gamma2S expressed in Xenopus oocytes assessed as potentiation of GABA-mediated chloride current by voltage clamp analysis; format: cell-based
Oocyte [38] = experiment: Ratio of isopimaric acid EC50 to compound EC50 for gamma-aminobutyric acid receptor A alpha5beta2gamma2S expressed in Xenopus oocytes assessed as potentiation of GABA-mediated chloride current by voltage clamp analysis; format: cell-based
Oocyte [39] = experiment: Ratio of isopimaric acid Imax to compound Imax for gamma-aminobutyric acid receptor A alpha1beta1gamma2S expressed in Xenopus oocytes assessed as potentiation of GABA-mediated chloride current at 0.1 to 500 uM by voltage clamp analysis; format: cell-based
Oocyte [40] = experiment: Ratio of isopimaric acid Imax to compound Imax for gamma-aminobutyric acid receptor A alpha1beta2gamma2S expressed in Xenopus oocytes assessed as potentiation of GABA-mediated chloride current at 0.1 to 500 uM by voltage clamp analysis; format: cell-based
Oocyte [41] = experiment: Ratio of isopimaric acid Imax to compound Imax for gamma-aminobutyric acid receptor A alpha1beta3gamma2S expressed in Xenopus oocytes assessed as potentiation of GABA-mediated chloride current at 0.1 to 500 uM by voltage clamp analysis; format: cell-based
Oocyte [42] = experiment: Ratio of isopimaric acid Imax to compound Imax for gamma-aminobutyric acid receptor A alpha2beta2gamma2S expressed in Xenopus oocytes assessed as potentiation of GABA-mediated chloride current at 0.1 to 500 uM by voltage clamp analysis; format: cell-based
Oocyte [43] = experiment: Ratio of isopimaric acid Imax to compound Imax for gamma-aminobutyric acid receptor A alpha3beta2gamma2S expressed in Xenopus oocytes assessed as potentiation of GABA-mediated chloride current at 0.1 to 500 uM by voltage clamp analysis; format: cell-based
Oocyte [44] = experiment: Ratio of isopimaric acid Imax to compound Imax for gamma-aminobutyric acid receptor A alpha5beta2gamma2S expressed in Xenopus oocytes assessed as potentiation of GABA-mediated chloride current at 0.1 to 500 uM by voltage clamp analysis; format: cell-based

## CCc1cc2c(s1)N(C)C(=O)CN=C2c1ccccc1Cl [CLOTIAZEPAM]
Oocyte [1]
  Imax: 260%
[2]
  EC50: 184 nM

## Cc1ncc2n1-c1ccc(Cl)cc1C(c1ccccc1F)=NC2 [MIDAZOLAM]
Oocyte [1]
  Imax: 342%
[2]
  EC50: 143 nM

## CC(C)c1c(O)ccc2c1CC[C@H]1C(C)(C)CCC[C@]21C
Oocyte [3]
  Imax: -10.6%
Oocyte [4]
  Imax: -15.1%

## C=C[C@]1(C)C=C2CC[C@@H]3[C@](C)(CCC[C@@]3(C)C(=O)O)[C@H]2CC1 [SANDARACOPIMARIC ACID]
Oocyte [5]
  Activity: Active
Oocyte [6]
  Activity: Active
[7]
  Activity: Active
[8]
  Activity: Active
Oocyte [9]
  Activity: inactive
Oocyte [10]
  Activity: inactive
Oocyte [11]
  Activity: inactive
Oocyte [12]
  Activity: inactive
Oocyte [13]
  Activity: inactive
Oocyte [14]
  Activity: inactive
Mus musculus [15]
  Activity: 25.1 m
Mus musculus [16]
  Activity: 22.3 m
Oocyte [17]
  Ratio EC50: 6.02
Oocyte [18]
  Imax: 513%
Oocyte [19]
  Imax: 1100%
Oocyte [20]
  Imax: 1090%
Oocyte [21]
  Imax: 520%
Oocyte [1]
  Imax: 856%
Oocyte [22]
  Imax: 502%
[23]
  EC50: 40.7 µM
Oocyte [24]
  Activity: Dose-dependent effect
[25]
  EC50: 56.6 µM
Oocyte [26]
  Activity: Dose-dependent effect
[27]
  EC50: 31.2 µM
Oocyte [28]
  Activity: Dose-dependent effect
[29]
  EC50: 24.9 µM
Oocyte [30]
  Activity: Dose-dependent effect
[2]
  EC50: 33300 nM
Oocyte [31]
  Activity: Dose-dependent effect
[32]
  EC50: 48.1 µM
Oocyte [33]
  Activity: Dose-dependent effect
Oocyte [34]
  Ratio EC50: 4.25
Oocyte [35]
  Ratio EC50: 10.3
Oocyte [36]
  Ratio EC50: 11.7
Oocyte [37]
  Ratio EC50: 12.8
Oocyte [38]
  Ratio EC50: 7.79
Oocyte [39]
  Ratio: 1.43
Oocyte [40]
  Ratio: 0.5
Oocyte [41]
  Ratio: 0.92
Oocyte [42]
  Ratio: 0.94
Oocyte [43]
  Ratio: 0.98
Oocyte [44]
  Ratio: 0.92

## C=C[C@]1(C)C=C2CC[C@H]3[C@](C)(CO)[C@@H](O)CC[C@]3(C)[C@H]2CC1
Oocyte [3]
  Imax: 13.8%
Oocyte [4]
  Imax: 7.7%

Reference: ChEMBL document CHEMBL2146456, “Identification and characterization of GABA(A) receptor modulatory diterpenes from Biota orientalis that decrease locomotor activity in mice” (J Nat Prod, 2011)
